Test results as given in ChEMBL document CHEMBL4033760, “Discovery of a Series of Indazole TRPA1 Antagonists” (ACS Med Chem Lett, 2017).
In brackets after ≈: the same amount, converted by molar mass. Activity calls are given as the source filed them. The calls are words filed in the database; no cut-off is given here.

Legend:
[1] = molecular target: T1, Transient receptor potential cation channel subfamily A member 1 (Homo sapiens, UniProt O75762); assay: Inhibition of full length human TRPA1 at a holding potential of 15 mV measured after 1 min by PatchXpress electrophysiology assay
T1 sequence (O75762 whole entry): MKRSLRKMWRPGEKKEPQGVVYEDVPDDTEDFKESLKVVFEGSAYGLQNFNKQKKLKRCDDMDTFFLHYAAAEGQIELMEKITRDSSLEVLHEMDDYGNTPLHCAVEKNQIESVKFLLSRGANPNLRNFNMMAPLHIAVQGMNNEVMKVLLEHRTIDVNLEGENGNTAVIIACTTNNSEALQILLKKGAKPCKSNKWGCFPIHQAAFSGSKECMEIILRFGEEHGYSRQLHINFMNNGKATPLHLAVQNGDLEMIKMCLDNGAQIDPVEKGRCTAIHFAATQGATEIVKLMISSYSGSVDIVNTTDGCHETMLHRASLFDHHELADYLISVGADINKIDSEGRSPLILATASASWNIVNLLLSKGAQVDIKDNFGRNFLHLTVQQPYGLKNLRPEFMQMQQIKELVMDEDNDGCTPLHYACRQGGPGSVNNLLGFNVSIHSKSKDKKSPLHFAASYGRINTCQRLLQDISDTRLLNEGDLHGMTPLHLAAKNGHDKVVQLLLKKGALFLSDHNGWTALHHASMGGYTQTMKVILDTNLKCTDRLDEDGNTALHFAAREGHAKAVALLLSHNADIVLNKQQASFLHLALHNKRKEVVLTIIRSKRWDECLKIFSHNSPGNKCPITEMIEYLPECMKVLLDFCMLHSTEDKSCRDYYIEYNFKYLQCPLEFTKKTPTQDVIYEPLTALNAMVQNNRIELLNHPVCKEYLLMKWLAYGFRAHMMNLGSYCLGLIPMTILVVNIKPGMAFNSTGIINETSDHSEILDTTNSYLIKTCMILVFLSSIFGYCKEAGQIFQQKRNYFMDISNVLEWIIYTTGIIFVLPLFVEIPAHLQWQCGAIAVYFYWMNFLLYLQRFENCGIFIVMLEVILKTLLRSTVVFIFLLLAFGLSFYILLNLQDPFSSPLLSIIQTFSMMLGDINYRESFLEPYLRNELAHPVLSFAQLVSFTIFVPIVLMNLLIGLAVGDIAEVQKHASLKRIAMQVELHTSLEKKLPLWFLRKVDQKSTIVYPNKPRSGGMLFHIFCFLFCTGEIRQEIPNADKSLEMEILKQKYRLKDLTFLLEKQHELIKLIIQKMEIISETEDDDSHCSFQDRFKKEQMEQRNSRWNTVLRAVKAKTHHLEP
Outline: (§1)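 Medium-throughput PatchXpress electrophysiology on HEK293-T-rex cells expressing TRPA1 (human line; selected compounds also run in a rat TRPA1 line).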

[2] = molecular target: T2, Transient receptor potential cation channel subfamily A member 1 (Rattus norvegicus, UniProt Q6RI86); assay: Inhibition of full length rat TRPA1 at a holding potential of 15 mV measured after 1 min by PatchXpress electrophysiology assay; outline: as §1
T2 sequence (Q6RI86 whole entry): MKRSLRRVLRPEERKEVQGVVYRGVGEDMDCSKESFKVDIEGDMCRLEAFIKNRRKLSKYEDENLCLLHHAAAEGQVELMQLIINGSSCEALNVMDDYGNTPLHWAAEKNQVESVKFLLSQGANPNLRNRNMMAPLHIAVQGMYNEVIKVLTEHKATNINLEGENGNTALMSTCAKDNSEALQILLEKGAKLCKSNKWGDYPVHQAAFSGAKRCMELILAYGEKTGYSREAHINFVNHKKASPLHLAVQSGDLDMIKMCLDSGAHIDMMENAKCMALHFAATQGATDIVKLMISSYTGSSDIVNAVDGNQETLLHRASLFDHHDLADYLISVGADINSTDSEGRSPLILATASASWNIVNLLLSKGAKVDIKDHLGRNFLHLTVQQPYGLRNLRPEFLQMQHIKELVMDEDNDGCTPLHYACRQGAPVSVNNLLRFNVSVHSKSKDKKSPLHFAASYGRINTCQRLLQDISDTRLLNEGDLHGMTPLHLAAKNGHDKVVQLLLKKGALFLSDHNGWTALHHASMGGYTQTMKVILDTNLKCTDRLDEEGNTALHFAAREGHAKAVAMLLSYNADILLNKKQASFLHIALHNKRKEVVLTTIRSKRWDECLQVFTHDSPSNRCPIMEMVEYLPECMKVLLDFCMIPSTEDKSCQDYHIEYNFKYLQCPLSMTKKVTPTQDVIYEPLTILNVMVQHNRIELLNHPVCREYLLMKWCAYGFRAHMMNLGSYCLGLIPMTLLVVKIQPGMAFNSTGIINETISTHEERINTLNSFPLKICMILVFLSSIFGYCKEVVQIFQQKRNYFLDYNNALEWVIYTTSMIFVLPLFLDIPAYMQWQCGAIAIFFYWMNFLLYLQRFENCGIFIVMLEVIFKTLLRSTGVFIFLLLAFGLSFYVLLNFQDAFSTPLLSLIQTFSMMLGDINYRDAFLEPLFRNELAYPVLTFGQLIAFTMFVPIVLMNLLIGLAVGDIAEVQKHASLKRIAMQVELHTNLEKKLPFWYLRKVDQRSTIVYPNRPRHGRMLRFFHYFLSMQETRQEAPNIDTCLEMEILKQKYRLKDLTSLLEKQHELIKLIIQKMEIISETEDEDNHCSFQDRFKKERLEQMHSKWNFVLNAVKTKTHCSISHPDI

[3] = molecular target: Voltage-gated potassium channel, KQT; KCNQ2(Kv7.2)/KCNQ3(Kv7.3) (Homo sapiens, UniProt O43525+O43526); assay: Activation of KCNQ2/3 (unknown origin); assay type: protein-complex assay
[4] = molecular target: T3, Potassium voltage-gated channel subfamily KQT member 1 (Homo sapiens, UniProt P51787); assay: Inhibition of KCNQ1 (unknown origin)
T3 sequence (P51787 whole entry): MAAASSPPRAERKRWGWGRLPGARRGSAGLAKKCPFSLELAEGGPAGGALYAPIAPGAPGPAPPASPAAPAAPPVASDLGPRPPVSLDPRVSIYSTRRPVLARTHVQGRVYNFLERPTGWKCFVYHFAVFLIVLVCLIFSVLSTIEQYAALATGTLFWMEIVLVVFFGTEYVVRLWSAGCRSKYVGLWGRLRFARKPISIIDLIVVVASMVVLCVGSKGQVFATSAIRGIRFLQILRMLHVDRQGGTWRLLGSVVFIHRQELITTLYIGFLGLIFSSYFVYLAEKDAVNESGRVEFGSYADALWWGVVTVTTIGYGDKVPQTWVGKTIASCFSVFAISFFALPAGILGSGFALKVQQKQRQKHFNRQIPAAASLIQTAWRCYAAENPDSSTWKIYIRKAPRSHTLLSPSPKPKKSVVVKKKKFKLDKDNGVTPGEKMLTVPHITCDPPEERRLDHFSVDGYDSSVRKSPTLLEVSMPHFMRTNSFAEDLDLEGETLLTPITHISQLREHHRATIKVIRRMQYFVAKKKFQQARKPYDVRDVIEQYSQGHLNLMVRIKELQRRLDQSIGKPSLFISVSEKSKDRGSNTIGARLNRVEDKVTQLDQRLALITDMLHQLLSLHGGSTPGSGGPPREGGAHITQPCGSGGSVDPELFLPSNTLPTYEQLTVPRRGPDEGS

[5] = Intrinsic clearance in human liver microsomes; assay type: ADME, microsome; settings: read-out: CLH
[6] = Intrinsic clearance in rat liver microsomes; assay type: ADME, microsome; settings: read-out: CLH
MDR1 [7] = assay: Permeability across basolateral to apical side in RRCK cells expressing MDR1; assay type: ADME, cell-based, Canis lupus familiaris, MDCKII-LE; settings: dog, MDCK-MDR1; read-out: permeability
MDR1 [8] = assay: Permeability across apical to basolateral side in RRCK cells expressing MDR1; assay type: ADME, cell-based, Canis lupus familiaris, MDCKII-LE; settings: dog, MDCK-MDR1; read-out: permeability
[9] = Aqueous solubility of the compound by kinetic miniaturized shakeflask method; assay type: physicochemical; settings: buffer
Outline: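 Kinetic miniaturized shake-flask method, starting from a DMSO stock solution.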

[10] = molecular target: T1, Transient receptor potential cation channel subfamily A member 1; assay: Antagonist activity at human TRPA1 by calcium flux based FLIPR assay
Outline: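 High-throughput antagonist-mode FLIPR Ca2+ imaging screen of the internal library in 384-well format; hits confirmed by single-rig electrophysiology.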

[11] = molecular target: Sodium channel protein type 5 subunit alpha (Homo sapiens, UniProt Q14524); assay: Inhibition of Nav1.5 (unknown origin)
Sodium channel protein type 5 subunit alpha, sequence (Q14524 whole entry): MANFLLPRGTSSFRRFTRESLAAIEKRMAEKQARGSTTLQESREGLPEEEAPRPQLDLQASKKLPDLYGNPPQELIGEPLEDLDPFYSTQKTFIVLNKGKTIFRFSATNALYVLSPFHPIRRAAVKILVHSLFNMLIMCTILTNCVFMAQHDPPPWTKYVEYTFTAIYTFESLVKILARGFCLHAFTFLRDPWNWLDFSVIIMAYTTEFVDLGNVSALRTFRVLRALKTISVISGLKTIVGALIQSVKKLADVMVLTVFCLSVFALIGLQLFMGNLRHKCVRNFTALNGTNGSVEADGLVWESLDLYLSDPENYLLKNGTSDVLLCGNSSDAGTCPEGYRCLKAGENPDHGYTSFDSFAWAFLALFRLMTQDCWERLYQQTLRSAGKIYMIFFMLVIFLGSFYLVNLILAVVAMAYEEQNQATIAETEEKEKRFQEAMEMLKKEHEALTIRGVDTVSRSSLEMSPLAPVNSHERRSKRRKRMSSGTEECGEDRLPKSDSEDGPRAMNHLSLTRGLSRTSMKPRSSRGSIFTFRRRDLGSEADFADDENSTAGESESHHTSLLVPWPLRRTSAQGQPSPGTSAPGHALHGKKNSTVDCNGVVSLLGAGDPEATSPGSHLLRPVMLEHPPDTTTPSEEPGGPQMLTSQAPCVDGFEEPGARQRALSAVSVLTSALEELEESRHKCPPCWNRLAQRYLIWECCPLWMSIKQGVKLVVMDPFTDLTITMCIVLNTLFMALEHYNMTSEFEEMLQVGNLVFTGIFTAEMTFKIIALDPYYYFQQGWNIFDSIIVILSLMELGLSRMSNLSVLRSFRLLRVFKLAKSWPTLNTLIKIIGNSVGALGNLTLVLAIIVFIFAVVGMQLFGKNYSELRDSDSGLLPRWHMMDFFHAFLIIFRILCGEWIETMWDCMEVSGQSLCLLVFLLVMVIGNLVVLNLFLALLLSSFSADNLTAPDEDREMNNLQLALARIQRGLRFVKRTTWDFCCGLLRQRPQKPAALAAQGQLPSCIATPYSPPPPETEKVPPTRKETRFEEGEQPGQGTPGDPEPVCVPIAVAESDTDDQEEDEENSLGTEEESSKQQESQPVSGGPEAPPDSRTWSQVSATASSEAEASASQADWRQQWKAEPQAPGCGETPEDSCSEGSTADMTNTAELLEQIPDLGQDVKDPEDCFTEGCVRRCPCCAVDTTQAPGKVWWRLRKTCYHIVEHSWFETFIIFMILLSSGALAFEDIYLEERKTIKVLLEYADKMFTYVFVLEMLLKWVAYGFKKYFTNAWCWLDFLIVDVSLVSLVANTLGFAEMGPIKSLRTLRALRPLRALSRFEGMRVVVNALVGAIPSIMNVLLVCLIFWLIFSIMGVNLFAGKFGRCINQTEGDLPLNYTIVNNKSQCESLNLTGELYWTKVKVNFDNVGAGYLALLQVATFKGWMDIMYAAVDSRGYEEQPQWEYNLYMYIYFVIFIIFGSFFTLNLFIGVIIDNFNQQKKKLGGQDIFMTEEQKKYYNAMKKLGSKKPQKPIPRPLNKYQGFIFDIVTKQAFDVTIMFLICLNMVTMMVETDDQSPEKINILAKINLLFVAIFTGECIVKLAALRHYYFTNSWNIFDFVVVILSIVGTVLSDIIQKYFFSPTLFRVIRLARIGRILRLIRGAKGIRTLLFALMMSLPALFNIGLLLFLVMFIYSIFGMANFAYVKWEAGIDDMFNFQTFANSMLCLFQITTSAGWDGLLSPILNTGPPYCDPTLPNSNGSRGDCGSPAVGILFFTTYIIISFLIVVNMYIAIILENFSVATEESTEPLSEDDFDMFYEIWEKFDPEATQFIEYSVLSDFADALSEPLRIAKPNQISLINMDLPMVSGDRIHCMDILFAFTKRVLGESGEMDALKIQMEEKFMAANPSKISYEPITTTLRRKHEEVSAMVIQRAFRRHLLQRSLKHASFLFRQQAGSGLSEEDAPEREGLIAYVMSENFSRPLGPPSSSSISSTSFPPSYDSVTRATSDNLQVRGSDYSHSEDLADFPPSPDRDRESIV

[12] = molecular target: Sodium channel protein type 9 subunit alpha (Homo sapiens, UniProt Q15858); assay: Inhibition of Nav1.7 (unknown origin)
[13] = molecular target: Transient receptor potential cation channel subfamily V member 1 (Homo sapiens, UniProt Q8NER1); assay: Inhibition of TRPV1 (unknown origin)
Transient receptor potential cation channel subfamily V member 1, sequence (Q8NER1 whole entry): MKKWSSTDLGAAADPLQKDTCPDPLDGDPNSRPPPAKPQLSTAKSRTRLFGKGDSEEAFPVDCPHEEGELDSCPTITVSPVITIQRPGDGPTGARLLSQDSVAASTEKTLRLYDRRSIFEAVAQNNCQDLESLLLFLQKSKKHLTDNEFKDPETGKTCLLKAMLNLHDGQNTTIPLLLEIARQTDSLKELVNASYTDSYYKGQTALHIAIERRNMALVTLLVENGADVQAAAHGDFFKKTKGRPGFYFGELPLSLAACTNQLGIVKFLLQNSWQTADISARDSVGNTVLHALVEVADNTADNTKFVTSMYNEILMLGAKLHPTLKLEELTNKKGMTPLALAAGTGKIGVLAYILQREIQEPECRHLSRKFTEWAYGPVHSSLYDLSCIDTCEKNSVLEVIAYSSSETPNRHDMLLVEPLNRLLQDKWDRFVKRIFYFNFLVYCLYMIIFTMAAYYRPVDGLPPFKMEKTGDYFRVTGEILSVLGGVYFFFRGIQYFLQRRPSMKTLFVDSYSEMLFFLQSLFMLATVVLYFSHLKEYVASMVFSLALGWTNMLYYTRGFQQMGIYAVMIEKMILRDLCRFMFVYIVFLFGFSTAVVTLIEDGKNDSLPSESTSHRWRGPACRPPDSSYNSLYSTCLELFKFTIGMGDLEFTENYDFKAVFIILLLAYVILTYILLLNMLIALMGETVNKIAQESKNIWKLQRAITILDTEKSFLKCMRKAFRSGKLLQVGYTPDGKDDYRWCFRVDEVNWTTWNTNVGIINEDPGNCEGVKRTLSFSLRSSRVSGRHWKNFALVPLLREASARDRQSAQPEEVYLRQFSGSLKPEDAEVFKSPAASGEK

[14] = molecular target: T2, Transient receptor potential cation channel subfamily A member 1; assay: Inhibition of rat TRPA1 at a holding potential of 15 mV measured after 1 min by whole-cell manual patch clamp electrophysiology assay
Rattus norvegicus [15] = assay: Anti-inflammatory activity in po dosed Sprague-Dawley rat assessed as reduction in flinching dosed 2 hrs prior to subcutaneous administration of AITC in right hand paw measured for 30 mins; assay type: functional
Outline: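 Oral dosing in rats; AITC then given subcutaneously into the right hind paw. Paw flinching is scored, and the minimum effective dose is taken as the lowest dose giving a significant reduction.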

Rattus norvegicus [16] = assay: Suppression of cinnamaldehyde-induced flare response in Sprague-Dawley rat at 10 to 100 mg/kg administered systemically measured after 75 mins by recording blood flow for 30 mins by laser Doppler sonography method; assay type: functional, organism-based
Outline: (§2)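 Rats dosed orally at 10, 30 and 100 mg/kg, with mean systemic concentrations measured. Flare is induced by cinnamaldehyde and blood flow read by laser Doppler sonography, compared against vehicle and a TRPV1 antagonist given as a mechanistic comparator.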

Blood = assay: Drug level in Sprague-Dawley rat blood at 10 to 100 mg/kg, po; assay type: ADME, organism-based; settings: in vivo, read-out: Drug uptake; outline: as §2
[17] = molecular target: Voltage-gated inwardly rectifying potassium channel KCNH2 (Homo sapiens, UniProt Q12809)
MDCKII-LE = assay: Permeability in RRCK cells expressing MDR1; settings: dog
[18] = molecular target: Transient receptor potential cation channel subfamily A member 1 (Rattus norvegicus) (UniProt Q6RI86); settings: 1 uM
Transient receptor potential cation channel subfamily A member 1 (Rattus norvegicus), sequence (Q6RI86 whole entry): as the sequence (Q6RI86 whole entry) above

[19] = Inhibition of full length opossum TRPA1 at a holding potential of 15 mV measured after 1 min by PatchXpress electrophysiology assay; set-up: species or system Monodelphis domestica
[20] = Inhibition of full length opossum TRPA1 hS5 chimera at a holding potential of 15 mV measured after 1 min by PatchXpress electrophysiology assay; set-up: species or system Monodelphis domestica
[21] = molecular target: T1, Transient receptor potential cation channel subfamily A member 1; assay: Inhibition of full length human TRPA1 oS5 chimera at a holding potential of 15 mV measured after 1 min by PatchXpress electrophysiology assay
Rattus norvegicus [22] = assay: Suppression of cinnamaldehyde-induced flare response in Sprague-Dawley rat at 50 mg/ml administered topically measured after 60 mins by recording blood flow for 30 mins by laser Doppler sonography method; assay type: functional
Outline: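 Compound formulated in vehicle, applied topically to rat skin at 50 mg/mL and left for a set time. Then 20% v/v cinnamaldehyde in the same vehicle is applied at that site, and local blood flow is measured by laser Doppler sonography. Free plasma concentrations are also determined.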

[23] = Permeability in Sprague-Dawley rat skin; assay type: ADME, Zone of skin; settings: read-out: permeability (converted)
Outline: (§3)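 Skin flux study after topical administration. Skin permeability is given in cm/h, and compound concentrations are measured separately in the epidermal and dermal layers, expressed as μg/g.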

[24] = Drug level in Sprague-Dawley rat skin epidermal layer; assay type: ADME, Skin epidermis; settings: in vivo; outline: as §3
[25] = Drug level in Sprague-Dawley rat skin dermal layer; assay type: ADME, Dermis; settings: in vivo; outline: as §3
[26] = Unbound fraction in Sprague-Dawley rat plasma

| Structure (SMILES) | IC50 [1] [nM] | IC50 [2] [nM] | other results |
| --- | --- | --- | --- |
| N#Cc1ccc(-c2n[nH]c3cc(OC(F)(F)F)ccc23)s1 | 74 | 80 | – |
| Fc1ccc(-c2n[nH]c3cc(C(F)(F)F)ccc23)cc1F | 2100 | 329 | – |
| Fc1ccc2[nH]c(-c3n[nH]c4cc(OC(F)(F)F)ccc34)cc2c1 | 748 | 116 | – |
| Fc1ccc(Nc2n[nH]c3cc(C(F)(F)F)cnc23)cc1F | 38 | 23 | – |
| Fc1ccc(-c2n[nH]c3cc(C(F)(F)F)cnc23)cc1F | 450 | 255 | – |
| Fc1ccc(Nc2n[nH]c3cc(OC(F)(F)F)cnc23)nc1 | 2540 | 813 | – |
| CN(c1ccc(Cl)nc1)c1nn(C)c2cc(C(F)(F)F)ccc12 | > 10000 | – | – |
| COCCNC(=O)c1ccc2c(-c3ccc(C#N)cc3)n[nH]c2c1 | 2670 | 453 | – |
| FC(F)(F)c1ccc2c(Nc3ccc(C(F)(F)F)nc3)n[nH]c2c1 | > 10000 | – | – |
| Fc1ccc(-c2n[nH]c3cc(NC4CCN(CC5CC5)CC4)cnc23)cc1 | 4630 | 1850 | – |
| N#Cc1ccc(-c2n[nH]c3cc(OC(F)(F)F)ccc23)cc1 | 686 | 246 | EC50 [3]: > 30000 nM; IC50 [4]: > 3000 nM; microsomal CLint [5]: < 8 µL/min/mg; microsomal CLint [6]: 58 µL/min/mg; Papp B→A (MDR1 [7]): 8 ×10⁻⁶ cm/s; Papp A→B (MDR1 [8]): 4 ×10⁻⁶ cm/s; solubility kinetic [9]: 4.8 µg/mL (≈ 15.8 µM); IC50 [10]: > 10000 nM; IC50 [11]: 17.3 µM; IC50 [12]: 17.7 µM; IC50 [13]: > 30 µM; IC50 [14]: 195 nM; Activity (Rattus norvegicus [15]): Dose-dependent effect; minimal effective dose (Rattus norvegicus [15]; read-out: MED): 100 mg/kg; Activity (Rattus norvegicus [16]): Active; concentration (Blood): 11 to 52 nM; IC50 [17]: > 30 µM; Papp (MDCKII-LE): < 0.1 ×10⁻⁶ cm/s |
| Fc1ccc2[nH]c(-c3n[nH]c4cc(OC(F)(F)F)cnc34)cc2c1 | 91 | 8 | – |
| N#Cc1ccc(-c2n[nH]c3cc(OC(F)(F)F)ccc23)cn1 | 1180 | 271 | – |
| Cn1nc(Nc2ccc(Cl)nc2)c2ccc(C(F)(F)F)cc21 | > 10000 | – | – |
| Fc1ccc(-c2n[nH]c3cc(OC(F)(F)F)cnc23)cc1F | 134 | 128 | – |
| Fc1ccc(Nc2n[nH]c3cc(OC(F)(F)F)ccc23)cc1F | 131 | < 100 | inhibition [18]: 96% |
| Clc1ccc(Nc2n[nH]c3ccccc23)cc1 | 11700 | – | – |
| FC(F)(F)c1ccc2c(Nc3ccc(Cl)nc3)n[nH]c2c1 | 550 | – | EC50 [3]: 37 nM; IC50 [4]: 2600 nM; IC50 [10]: 2500 nM; IC50 [11]: 8.52 µM; IC50 [13]: > 30 µM; IC50 [17]: > 100 µM |
| Fc1ccc(Nc2n[nH]c3cc(C(F)(F)F)ncc23)cc1F | 645 | – | – |
| Fc1ccc(Nc2n[nH]c3cc(OC(F)(F)F)cnc23)cc1F | 20 | 11 | IC50 [19]: > 30 µM; IC50 [20]: 132 nM; IC50 [21]: 16 µM; microsomal CLint [5]: 73 µL/min/mg; microsomal CLint [6]: 99 µL/min/mg; Papp B→A (MDR1 [7]): 7 ×10⁻⁶ cm/s; Papp A→B (MDR1 [8]): 2 ×10⁻⁶ cm/s; solubility kinetic [9]: 1.6 µg/mL (≈ 4.85 µM); IC50 [10]: 330 nM; IC50 [11]: 18.2 µM; IC50 [12]: 8.7 µM; IC50 [13]: > 30 µM; IC50 [14]: 11 nM; Activity (Rattus norvegicus [22]): Active; Papp [23]: 0.00333 ×10⁻⁶ cm/s; Drug uptake [24]: 304 µg/g; Drug uptake [25]: 20 µg/g; Drug uptake(free) [26]: 7 to 59 nM |
| Fc1ccc(Nc2n[nH]c3cc(-c4ccccc4OC(F)(F)F)ccc23)cc1F | 1200 | – | – |
| Fc1ccc(Nc2n[nH]c3cc(-c4ccc(F)c(F)c4)ccc23)cc1F | 3700 | – | – |
| FC(F)(F)c1ccc2c(Nc3ccc(Cl)cc3)n[nH]c2c1 | 42 | 9 | – |
| CN(c1ccc(Cl)nc1)c1n[nH]c2cc(C(F)(F)F)ccc12 | > 10000 | – | – |
| Fc1ccc(-c2n[nH]c3cc(OC(F)(F)F)cnc23)cc1 | 257 | 216 | – |
| Fc1ccc(Nc2n[nH]c3cc(C(F)(F)F)ccc23)cc1F | 53 | 9 | – |
| Fc1ccc(Nc2n[nH]c3cc(Cl)ccc23)cc1F | 111 | 49 | – |
